# According to ChEMBL document CHEMBL2331240, “Focused library development of 2-phenylacrylamides as broad spectrum cytotoxic agents” (2013):
# Active and inactive are the calls of the source. The rule behind the calls is not given here.
# Assays:
# DU-145 [1] = assay: Cytotoxicity against human DU145 cells assessed as growth inhibition at 25 uM measured after 72 hrs by MTT assay; format: functional, cell-based
# Summary of the method: (§1)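 Log-phase cells were plated in duplicate at 2500–4000 cells/well in DMEM with 10% FBS, glutamine and antibiotics, at 37 °C under 5% CO2. Drug was added 24 h after plating from a 40 mM DMSO stock, to a final 25 μM. After 72 h exposure, MTT was read at 540 nm and % growth inhibition was calculated, with 100% meaning total growth inhibition.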
# HT-29 [2] = assay: Cytotoxicity against human HT-29 cells assessed as growth inhibition at 25 uM measured after 72 hrs by MTT assay; format: functional, cell-based; summary of the method: as §1
# A-431 [3] = assay: Cytotoxicity against human A431 cells assessed as growth inhibition at 25 uM measured after 72 hrs by MTT assay; format: functional, cell-based; summary of the method: as §1
# BE(2)-C = assay: (§2) Cytotoxicity against human BE(2)-C cells assessed as growth inhibition at 25 uM measured after 72 hrs by MTT assay; format: functional; summary of the method: as §1
# [4] = (§3) Cytotoxicity against human MIA cells assessed as growth inhibition at 25 uM measured after 72 hrs by MTT assay; format: functional; conditions: read-out: GI; summary of the method: as §1
# NCI-H460 = assay: Cytotoxicity against human H460 cells assessed as growth inhibition at 25 uM measured after 72 hrs by MTT assay; format: functional, cell-based; summary of the method: as §1
# MCF7 [5] = assay: Cytotoxicity against human MCF7 cells assessed as growth inhibition at 25 uM measured after 72 hrs by MTT assay; format: functional; conditions: for inhibition of growth at 25 µM: MCF7, 72 h, read-out: GI; summary of the method: as §1
# SJ-G2 = assay: Cytotoxicity against human SJ-G2 cells assessed as growth inhibition at 25 uM measured after 72 hrs by MTT assay; format: functional, cell-based; summary of the method: as §1
# SW480 [6] = assay: Cytotoxicity against human SW480 cells assessed as growth inhibition at 25 uM measured after 72 hrs by MTT assay; format: functional; conditions: for inhibition of growth at 25 µM: SW480, 72 h, read-out: GI; summary of the method: as §1
# SMA = assay: Cytotoxicity against mouse SMA cells assessed as growth inhibition at 25 uM measured after 72 hrs by MTT assay
# A2780 [7] = assay: Cytotoxicity against human A2780 cells assessed as growth inhibition at 25 uM measured after 72 hrs by MTT assay; format: functional; summary of the method: as §1
# [8] = as §2; format: functional; conditions: read-out: GI; summary of the method: as §1
# MIA = assay: as §3; format: functional; summary of the method: as §1
# DU-145 [9] = assay: Cytotoxicity against human DU145 cells assessed as growth inhibition at 100 uM measured after 72 hrs by MTT assay; format: functional; conditions: DU-145, 72 h, read-out: GI
# SW480 [10] = assay: Cytotoxicity against human SW480 cells assessed as growth inhibition at 100 uM measured after 72 hrs by MTT assay; format: functional; conditions: SW480, 72 h, read-out: GI
# MCF7 [11] = assay: Cytotoxicity against human MCF7 cells assessed as growth inhibition measured after 72 hrs by MTT assay; format: functional; conditions: MCF7, 72 h
# Summary of the method: (§4)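 Cells in log phase were seeded in duplicate at 2500–4000 cells/well in supplemented DMEM (37 °C, 5% CO2). Drug from a 40 mM DMSO stock was added on day 0, 24 h post-plating. Read-out was MTT absorbance at 540 nm after 72 h.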
# [12] = Cytotoxicity against human MIA cells assessed as growth inhibition measured after 72 hrs by MTT assay; format: functional; summary of the method: as §4
# DU-145 [13] = assay: Cytotoxicity against human DU145 cells assessed as growth inhibition measured after 72 hrs by MTT assay; format: functional; conditions: DU-145, 72 h; summary of the method: as §4
# A2780 [14] = assay: Cytotoxicity against human A2780 cells assessed as growth inhibition measured after 72 hrs by MTT assay; format: functional; conditions: A2780, 72 h; summary of the method: as §4
# HT-29 [15] = assay: Cytotoxicity against human HT-29 cells assessed as growth inhibition measured after 72 hrs by MTT assay; format: functional; conditions: HT-29, 72 h; summary of the method: as §4
# [16] = Cytotoxicity against mouse SMA cells assessed as growth inhibition at 100 uM measured after 72 hrs by MTT assay; conditions: read-out: GI
# A-431 [17] = assay: Cytotoxicity against human A431 cells assessed as growth inhibition measured after 72 hrs by MTT assay; format: functional; conditions: A-431, 72 h; summary of the method: as §4
# [18] = Cytotoxicity against mouse SMA cells assessed as growth inhibition measured after 72 hrs by MTT assay
# [19] = Cytotoxicity against human BE(2)-C cells assessed as growth inhibition measured after 72 hrs by MTT assay; format: functional; summary of the method: as §4
# HT-29 [20] = assay: Cytotoxicity against human HT-29 cells assessed as growth inhibition at 100 uM measured after 72 hrs by MTT assay; format: functional; conditions: HT-29, 72 h, read-out: GI
# [21] = Cytotoxicity against human SJ-G2 cells assessed as growth inhibition measured after 72 hrs by MTT assay; format: functional; conditions: SJ-G2, 72 h; summary of the method: as §4
# [22] = Cytotoxicity against human BE(2)-C cells assessed as growth inhibition at 100 uM measured after 72 hrs by MTT assay; format: functional; conditions: read-out: GI
# SW480 [23] = assay: Cytotoxicity against human SW480 cells assessed as growth inhibition measured after 72 hrs by MTT assay; format: functional; conditions: SW480, 72 h; summary of the method: as §4
# [24] = Cytotoxicity against human SJ-G2 cells assessed as growth inhibition at 100 uM measured after 72 hrs by MTT assay; format: functional; conditions: SJ-G2, 72 h, read-out: GI
# [25] = Cytotoxicity against human H460 cells assessed as growth inhibition measured after 72 hrs by MTT assay; format: functional; conditions: NCI-H460, 72 h; summary of the method: as §4
# A2780 [26] = assay: Cytotoxicity against human A2780 cells assessed as growth inhibition at 100 uM measured after 72 hrs by MTT assay; format: functional; conditions: A2780, 72 h, read-out: GI
# [27] = Cytotoxicity against human MIA cells assessed as growth inhibition at 100 uM measured after 72 hrs by MTT assay; format: functional; conditions: read-out: GI
# A-431 [28] = assay: Cytotoxicity against human A431 cells assessed as growth inhibition at 100 uM measured after 72 hrs by MTT assay; format: functional; conditions: A-431, 72 h, read-out: GI
# MCF7 [29] = assay: Cytotoxicity against human MCF7 cells assessed as growth inhibition at 100 uM measured after 72 hrs by MTT assay; format: functional; conditions: MCF7, 72 h, read-out: GI
# [30] = Cytotoxicity against human H460 cells assessed as growth inhibition at 100 uM measured after 72 hrs by MTT assay; format: functional; conditions: NCI-H460, 72 h, read-out: GI
smiles,measurement,setting,value
COc1ccc(CNC(=O)/C(C#N)=C/c2cc3ccccc3o2)cc1,growth inhibition (GI),DU-145 [1],inactive
same,growth inhibition (GI),HT-29 [2],inactive
same,growth inhibition (GI),A-431 [3],inactive
same,growth inhibition (GI),BE(2)-C,inactive
same,inhibition of growth at 25 µM,[4],34%
same,growth inhibition (GI),NCI-H460,inactive
same,inhibition of growth at 25 µM,MCF7 [5],40%
same,growth inhibition (GI),SJ-G2,inactive
same,growth inhibition (GI),SW480 [6],inactive
same,growth inhibition (GI),SMA,inactive
same,growth inhibition (GI),A2780 [7],inactive
N#C/C(=C\c1ccc(Cl)c(Cl)c1)C(=O)c1c[nH]c2ccccc12,growth inhibition (GI),DU-145 [1],inactive
same,growth inhibition (GI),HT-29 [2],inactive
same,growth inhibition (GI),A-431 [3],inactive
same,inhibition of growth at 25 µM,[8],33%
same,growth inhibition (GI),MIA,inactive
same,growth inhibition (GI),NCI-H460,inactive
same,inhibition of growth at 25 µM,MCF7 [5],42%
same,growth inhibition (GI),SJ-G2,inactive
same,inhibition of growth at 25 µM,SW480 [6],33%
same,growth inhibition (GI),SMA,inactive
same,inhibition of growth at 25 µM,"A2780 [7]; A2780, 72 h, read-out: GI",32%
N#C/C(=C\c1ccc(Cl)cc1)C(=O)c1ccc[nH]1,inhibition of growth at 100 µM,DU-145 [9],31%
same,inhibition of growth at 100 µM,SW480 [10],31%
same,GI50,MCF7 [11],27 µM
same,GI50,[12],48 µM
same,GI50,DU-145 [13],61 µM
same,GI50,A2780 [14],35 µM
same,GI50,HT-29 [15],36 µM
same,inhibition of growth at 100 µM,[16],31%
same,GI50,A-431 [17],52 µM
same,GI50,[18],38 µM
same,GI50,[19],34 µM
same,inhibition of growth at 100 µM,HT-29 [20],31%
same,GI50,[21],37 µM
same,inhibition of growth at 100 µM,[22],31%
same,GI50,SW480 [23],34 µM
same,inhibition of growth at 100 µM,[24],31%
same,GI50,[25],43 µM
same,inhibition of growth at 100 µM,A2780 [26],31%
same,inhibition of growth at 100 µM,[27],31%
same,inhibition of growth at 100 µM,A-431 [28],31%
same,inhibition of growth at 100 µM,MCF7 [29],31%
same,inhibition of growth at 100 µM,[30],31%
N#C/C(=C\c1ccc(O)cc1)C(=O)c1ccc[nH]1,growth inhibition (GI),DU-145 [1],inactive
same,growth inhibition (GI),HT-29 [2],inactive
same,growth inhibition (GI),A-431 [3],inactive
same,growth inhibition (GI),BE(2)-C,inactive
same,growth inhibition (GI),MIA,inactive
same,growth inhibition (GI),NCI-H460,inactive
same,growth inhibition (GI),MCF7 [5],inactive
same,growth inhibition (GI),SJ-G2,inactive
same,growth inhibition (GI),SW480 [6],inactive
same,growth inhibition (GI),SMA,inactive
same,growth inhibition (GI),A2780 [7],inactive
N#C/C(=C\c1c[nH]c2ccccc12)C(=O)c1ccc[nH]1,growth inhibition (GI),DU-145 [1],inactive
same,growth inhibition (GI),HT-29 [2],inactive
same,growth inhibition (GI),A-431 [3],inactive
same,inhibition of growth at 25 µM,[8],49%
same,growth inhibition (GI),MIA,inactive
same,growth inhibition (GI),NCI-H460,inactive
same,inhibition of growth at 25 µM,MCF7 [5],56%
same,growth inhibition (GI),SJ-G2,inactive
same,inhibition of growth at 25 µM,SW480 [6],43%
same,growth inhibition (GI),SMA,inactive
same,growth inhibition (GI),A2780 [7],inactive
N#C/C(=C\c1ccc(Cl)cc1)C(=O)c1c[nH]c2ccccc12,growth inhibition (GI),DU-145 [1],inactive
same,growth inhibition (GI),HT-29 [2],inactive
same,growth inhibition (GI),A-431 [3],inactive
same,growth inhibition (GI),BE(2)-C,inactive
same,growth inhibition (GI),MIA,inactive
same,growth inhibition (GI),NCI-H460,inactive
same,growth inhibition (GI),MCF7 [5],inactive
same,growth inhibition (GI),SJ-G2,inactive
same,growth inhibition (GI),SW480 [6],inactive
same,growth inhibition (GI),SMA,inactive
same,growth inhibition (GI),A2780 [7],inactive
COc1ccc(CNC(=O)/C(C#N)=C/c2ccc(CO)o2)cc1,growth inhibition (GI),DU-145 [1],inactive
same,growth inhibition (GI),HT-29 [2],inactive
same,growth inhibition (GI),A-431 [3],inactive
same,growth inhibition (GI),BE(2)-C,inactive
same,growth inhibition (GI),MIA,inactive
same,growth inhibition (GI),NCI-H460,inactive
same,growth inhibition (GI),MCF7 [5],inactive
same,growth inhibition (GI),SJ-G2,inactive
same,growth inhibition (GI),SW480 [6],inactive
same,growth inhibition (GI),SMA,inactive
same,growth inhibition (GI),A2780 [7],inactive
